According to ChEMBL document CHEMBL1687709 (Antimicrob Agents Chemother, 2008):

Key:
Format in all cases: ADME, organism-based
[1] = AUC in HIV-infected patient at 480 mg/m2, po administered every 12 hrs for 6 weeks co-administered with 120 mg/m2 of ritonavir and saquinavir; conditions: human, plasma
In short: (§1)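 Step 2 SQV 750 mg/m2 q12h was added by week 4 when LPV IQ was <15. A second 12-h intensive PK study ran after 2 weeks of SQV plus LPV/r (week 6), with plasma predose and at 1, 2, 3, 6 and 12 h. HPLC-UV at 212 nm (LPV 0.100–40, SQV 0.050–20 μg/ml). Noncompartmental AUC, Cmax, Tmax and C12h.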

[2] = Cmax in HIV-infected patient at 480 mg/m2, po administered every 12 hrs for 6 weeks co-administered with 120 mg/m2 of ritonavir and saquinavir; set-up: route oral; conditions: human, in vivo; in short: as §1
[3] = Plasma concentration in HIV-infected patient at 480 mg/m2, po administered every 12 hrs for 6 weeks co-administered with 120 mg/m2 of ritonavir and saquinavir measured 12 hrs after last dose; conditions: human; in short: as §1
[4] = Tmax in HIV-infected patient at 480 mg/m2, po administered every 12 hrs for 6 weeks co-administered with 120 mg/m2 of ritonavir and saquinavir; conditions: human, in vivo; in short: as §1
[5] = AUC in HIV-infected patient at 400 mg/m2, po administered every 12 hrs for 2 weeks co-administered with 120 mg/m2 of ritonavir; conditions: human, plasma, in the assay text read “100 mg/m2 of ritonavir” for “120 mg/m2 of ritonavir”
In short: (§2)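 Treatment-experienced HIV-infected children and adolescents. Without NNRTI: LPV/r 400/100 mg/m2 q12h. With NNRTI: 480/120 mg/m2 q12h. Given as gel capsule or liquid. After 2 weeks, a 12-h intensive PK study followed an observed dose, no standardized meal. Plasma (EDTA) was drawn predose and at 1, 2, 3, 6 and 12 h. LPV was measured by HPLC-UV at 212 nm (range 0.100–40 μg/ml). Noncompartmental AUC, Cmax, Tmax, C12h and CL/F.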

[6] = Cmax in HIV-infected patient at 400 mg/m2, po administered every 12 hrs for 2 weeks co-administered with 120 mg/m2 of ritonavir; set-up: route oral; conditions: human, in vivo, in the assay text read “100 mg/m2 of ritonavir” for “120 mg/m2 of ritonavir”; in short: as §2
[7] = Clearance in HIV-infected patient at 400 mg/m2, po administered every 12 hrs for 2 weeks co-administered with 120 mg/m2 of ritonavir; conditions: human, in vivo, in the assay text read “100 mg/m2 of ritonavir” for “120 mg/m2 of ritonavir”; in short: as §2
[8] = Plasma concentration in HIV-infected patient at 400 mg/m2, po administered every 12 hrs for 2 weeks co-administered with 120 mg/m2 of ritonavir measured 12 hrs after last dose; conditions: human, in the assay text read “100 mg/m2 of ritonavir” for “120 mg/m2 of ritonavir”; in short: as §2
[9] = Tmax in HIV-infected patient at 400 mg/m2, po administered every 12 hrs for 2 weeks co-administered with 120 mg/m2 of ritonavir; conditions: human, in vivo, in the assay text read “100 mg/m2 of ritonavir” for “120 mg/m2 of ritonavir”; in short: as §2

AUC [1] [ng·h/mL]	Cmax [2] [ng/mL]	concentration at 12 h [3] [ng/mL]	Tmax [4] [h]	AUC [5] [ng·h/mL]	Cmax [6] [ng/mL]	CL/F [7] [mL/min]	concentration at 12 h [8] [ng/mL]	Tmax [9] [h]	SMILES
33700	3600	1820	3						CC(C)(C)NC(=O)[C@@H]1C[C@@H]2CCCC[C@@H]2CN1C[C@@H](O)[C@H](Cc1ccccc1)NC(=O)[C@H](CC(N)=O)NC(=O)c1ccc2ccccc2n1
				157000	17200	43	8800	3	Cc1cccc(C)c1OCC(=O)N[C@@H](Cc1ccccc1)[C@@H](O)C[C@H](Cc1ccccc1)NC(=O)[C@H](C(C)C)N1CCCNC1=O [LOPINAVIR]
